Assay results: ChEMBL document CHEMBL3877301 (J Med Chem, 2016)

Key:
Adenosine receptor A2b = target: T1, Adenosine receptor A2b (Homo sapiens, UniProt P29275); test: Inverse agonist activity at human adenosine A2B receptor expressed in CHO cells assessed as inhibition of cAMP accumulation measured after 150 mins in presence of [3H]cAMP by scintillation counting method; assay type: functional, cell-based
T1 sequence (P29275 whole entry): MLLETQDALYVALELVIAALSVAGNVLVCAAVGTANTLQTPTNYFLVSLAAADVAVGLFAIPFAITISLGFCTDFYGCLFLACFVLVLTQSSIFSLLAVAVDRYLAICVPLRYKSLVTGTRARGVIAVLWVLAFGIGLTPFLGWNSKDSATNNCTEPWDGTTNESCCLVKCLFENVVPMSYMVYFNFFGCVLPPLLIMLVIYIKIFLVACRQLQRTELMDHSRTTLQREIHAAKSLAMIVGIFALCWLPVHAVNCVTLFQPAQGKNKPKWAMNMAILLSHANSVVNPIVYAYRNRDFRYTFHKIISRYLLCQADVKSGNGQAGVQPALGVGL

Adenosine receptor A1 = target: T2, Adenosine receptor A1 (Homo sapiens, UniProt P30542); test: Displacement of [3H]DPCPX from human adenosine A1 receptor expressed in CHO cell membranes measured after 90 mins by scintillation counting method
T2 sequence (P30542 whole entry): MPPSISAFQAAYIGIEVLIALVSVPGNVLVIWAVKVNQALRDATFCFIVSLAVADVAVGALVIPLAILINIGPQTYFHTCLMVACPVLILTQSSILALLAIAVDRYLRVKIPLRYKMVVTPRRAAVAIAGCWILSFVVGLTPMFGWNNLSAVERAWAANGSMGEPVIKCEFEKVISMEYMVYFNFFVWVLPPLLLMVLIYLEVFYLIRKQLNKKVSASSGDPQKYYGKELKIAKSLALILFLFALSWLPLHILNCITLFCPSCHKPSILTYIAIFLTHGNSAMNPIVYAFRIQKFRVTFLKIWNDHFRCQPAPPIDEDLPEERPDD
How it was run: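 Membranes came from CHO cells stably transfected with hA1 AR. Cells were scraped into ice-cold hypotonic buffer (5 mM Tris HCl, 1 mM EDTA, pH 7.4), homogenized, and spun at 40000g for 30 min at 4 °C. Membranes (50 μg protein/100 μL) were incubated with 1 nM [3H]-DPCPX and varied test concentrations at 25 °C for 90 min in 50 mM Tris HCl, pH 7.4.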

Adenosine receptor A2a [1] = target: T3, Adenosine receptor A2a (Homo sapiens, UniProt P29274); test: biochemical
T3 sequence (P29274 whole entry): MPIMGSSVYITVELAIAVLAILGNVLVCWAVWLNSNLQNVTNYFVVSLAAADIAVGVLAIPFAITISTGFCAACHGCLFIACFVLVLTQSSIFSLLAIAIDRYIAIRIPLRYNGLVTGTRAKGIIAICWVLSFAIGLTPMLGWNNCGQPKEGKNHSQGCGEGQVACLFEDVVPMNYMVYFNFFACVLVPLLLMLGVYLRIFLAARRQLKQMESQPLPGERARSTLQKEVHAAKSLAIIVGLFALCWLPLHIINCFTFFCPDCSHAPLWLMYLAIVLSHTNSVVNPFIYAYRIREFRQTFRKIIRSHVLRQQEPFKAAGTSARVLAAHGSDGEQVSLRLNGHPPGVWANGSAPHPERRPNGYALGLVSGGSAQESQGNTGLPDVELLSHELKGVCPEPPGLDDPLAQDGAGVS

Adenosine receptor A3 = target: T4, Adenosine receptor A3 (Homo sapiens, UniProt P0DMS8); test: Displacement of [125I]AB-MECA from human adenosine A3 receptor expressed in CHO cell membranes measured after 120 mins by scintillation counting method
T4 sequence (P0DMS8 whole entry): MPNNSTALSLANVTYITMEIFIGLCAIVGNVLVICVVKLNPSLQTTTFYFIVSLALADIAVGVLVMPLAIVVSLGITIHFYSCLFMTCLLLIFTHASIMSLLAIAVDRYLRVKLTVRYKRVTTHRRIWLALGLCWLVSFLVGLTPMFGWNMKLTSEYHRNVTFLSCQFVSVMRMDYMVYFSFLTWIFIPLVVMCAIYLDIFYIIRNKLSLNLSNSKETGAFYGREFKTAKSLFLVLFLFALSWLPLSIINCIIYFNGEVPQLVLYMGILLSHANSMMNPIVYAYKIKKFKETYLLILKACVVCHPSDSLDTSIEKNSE

Mus musculus [2] = organism: Mus musculus; test: Antinociceptive activity in CD-1 mouse assessed as increase in latency in response to heat stimulus measured for 15 mins by hot water tail immersion test; assay type: functional; details: CD-1, 0.25 h
How it was run: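 Test agents were given to mice over a dose range before hot water tail immersion. ED50 (mg/kg) was derived from the dose–response curve, and the minimum effective dose was also noted.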

[3] = target: T5, Adenosine receptor A1 (Homo sapiens) (UniProt P30542); test: Inverse agonist activity at human adenosine A1 receptor expressed in CHO cells assessed as inhibition of cAMP accumulation at 10 uM measured after 150 mins in presence of [3H]cAMP by scintillation counting method relative to control; assay type: functional, cell-based
T5 sequence (whole entry): T2 sequence (P30542 whole entry)
How it was run: (§1)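 Transfected CHO cells (hA1, hA2B or hA3) were grown adherently in DMEM/F12 with 10% fetal calf serum, penicillin, streptomycin, 2 mM L-glutamine and 0.2 mg/mL G418 at 37 °C in 5% CO2. Test compounds were applied at 10 μM. cAMP is reported as percent of basal level (100%), given as mean ± SEM.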

[4] = target: T6, Adenosine receptor A3 (Homo sapiens) (UniProt P0DMS8); test: Inverse agonist activity at human adenosine A3 receptor expressed in CHO cells assessed as inhibition of cAMP accumulation at 10 uM measured after 150 mins in presence of [3H]cAMP by scintillation counting method relative to control; assay type: functional, cell-based; how it was run: as §1
T6 sequence (whole entry): T4 sequence (P0DMS8 whole entry)

Mus musculus [5] = organism: Mus musculus; test: Analgesic activity in CD-1 mouse assessed as reduction in acetic acid-induced abdominal constrictions preincubated for 15 mins followed by acetic acid challenge measured for 30 mins by writhing test; assay type: functional; details: for inhibition: Abdomen
How it was run: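 Mice received acetic acid ip to induce abdominal constrictions; vehicle-treated mice served as controls. Test agents were given over a dose range. ED50 (mg/kg) was derived from the dose–response curve, and dose dependence was analysed by one-way ANOVA.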

[6] = target: T7, Adenosine receptor A2b (Homo sapiens) (UniProt P29275); test: Inverse agonist activity at human adenosine A2B receptor expressed in CHO cells assessed as inhibition of cAMP accumulation at 10 uM measured after 150 mins in presence of [3H]cAMP by scintillation counting method relative to control; assay type: functional, cell-based; how it was run: as §1
T7 sequence (whole entry): T1 sequence (P29275 whole entry)

Adenosine receptor A2a [7] = target: T3, Adenosine receptor A2a; test: Inverse agonist activity at human adenosine A2A receptor expressed in CHO cells assessed as inhibition of cAMP accumulation measured after 150 mins in presence of [3H]cAMP by scintillation counting method; assay type: functional, cell-based
Adenosine receptor A2a [8] = target: T3, Adenosine receptor A2a; test: Antagonist activity against human adenosine A2A receptor expressed in CHO cells assessed as inhibition of CGS21680-stimulated cAMP accumulation measured after 150 mins in presence of [3H]cAMP by scintillation counting method; assay type: functional, cell-based
Adenosine receptor A2a [9] = target: T3, Adenosine receptor A2a; details: CHO

| SMILES | IC50 (Adenosine receptor A2b) [nM] | Ki (Adenosine receptor A1) [nM] | Ki (Adenosine receptor A2a [1]) [nM] | Ki (Adenosine receptor A3) [nM] | ED50 (Mus musculus [2]) [mg/kg] | inhibition [3] [%] | inhibition [4] [%] | inhibition (Mus musculus [5]) | inhibition [6] [%] | IC50 (Adenosine receptor A2a [7]) [nM] | IC50 (Adenosine receptor A2a [8]) [nM] | ED50 (Mus musculus [5]; CD-1, Abdomen) [mg/kg] | KiH (Adenosine receptor A2a [9]) [nM] | minimal effective dose (Mus musculus [2]; read-out: MED) [mg/kg] |
| --- | --- | --- | --- | --- | --- | --- | --- | --- | --- | --- | --- | --- | --- | --- |
| Nc1nc(NCCc2ccc(O)c(O)c2)nc2sc(-c3ccco3)nc12 | 18 | 39 | 40 | 546 |  |  |  |  |  |  |  |  |  |  |
| COc1cccc(CCNc2nc(N)c3nc(-c4ccco4)sc3n2)c1 | 47 | 0.92 | 17 | 287 |  |  |  |  |  |  |  |  |  |  |
| Nc1nc(NCCc2ccc(O)cc2)nc2nc(-c3ccco3)nn12 [ZM-241385] |  |  |  |  | > 10 | 103 | 101 | Dose-dependent effect | 109 |  |  |  |  |  |
| Nc1nc(NCc2cccc(O)c2)nc2sc(-c3ccco3)nc12 |  |  |  |  |  | 96 | 98 |  | 95 |  |  |  |  |  |
| Nc1nc(NCc2ccccc2)nc2sc(-c3ccco3)nc12 | 32 | 45 | 22 | 37 |  | 101 | 102 |  | 95 | 29 | 18 |  |  |  |
| COc1cccc(CNc2nc(N)c3nc(-c4ccco4)sc3n2)c1 |  |  |  |  | 0.926 | 104 | 106 | Dose-dependent effect | 99 |  |  | 0.158 | 6.71 |  |
| Nc1nc(NCCc2ccccc2)nc2sc(-c3ccco3)nc12 | 389 | 24 | 30 | 217 |  | 105 | 94 |  | 102 | 35 | 16 |  |  |  |
| Nc1nc(Nc2ccccc2)nc2sc(-c3ccco3)nc12 | 632 | 645 | 782 | 321 |  |  |  |  |  |  |  |  |  |  |
| COc1ccc(CCNc2nc(N)c3nc(-c4ccco4)sc3n2)cc1OC | 95 | 221 | 91 | 824 |  |  |  |  |  |  |  |  |  |  |
| CN1CC[C@]23c4c5ccc(O)c4O[C@H]2[C@@H](O)C=C[C@H]3[C@H]1C5 [MORPHINE] |  |  |  |  | 1.14 |  |  | Dose-dependent effect |  |  |  |  |  |  |
| COc1ccccc1CNc1nc(N)c2nc(-c3ccco3)sc2n1 |  |  |  |  |  | 106 | 91 | Dose-dependent effect | 94 |  |  |  | 5.23 | 0.01 |
| COc1ccc(CCNc2nc(N)c3nc(-c4ccco4)sc3n2)cc1 | 553 | 61 | 32 | 2650 |  | 93 | 105 |  | 103 | 42 | 31 |  |  |  |
| Nc1nc(NCCCc2ccccc2)nc2sc(-c3ccco3)nc12 | 1770 | 49 | 58 | 1140 |  |  |  |  |  |  |  |  |  |  |
| Nc1nc(NCCc2ccc(O)cc2)nc2sc(-c3ccco3)nc12 | 482 | 37 | 18 | 1880 |  | 102 | 101 |  | 92 | 25 | 21 |  |  |  |
| Nc1nc(NCCc2cccc(O)c2)nc2sc(-c3ccco3)nc12 | 25 | 0.23 | 16 | 76 |  |  |  |  |  |  |  |  |  |  |
| COc1ccc(CNc2nc(N)c3nc(-c4ccco4)sc3n2)cc1 |  |  |  |  |  | 100 | 104 |  | 97 |  |  |  |  |  |
